This note sets out measurements from ChEMBL document CHEMBL4190388, “Discovery and Optimization of Indolyl-Containing 4-Hydroxy-2-Pyridone Type II DNA Topoisomerase Inhibitors Active against Multidrug Resistant Gram-negative Bacteria” (J Med Chem, 2018).

One may read the IC50 as the point on the concentration scale where inhibition reaches its midpoint. The term MIC50 denotes an inhibitory concentration at the 50% level, which refers to growth in some studies and to a panel of isolates in others. High values mean weaker potency, low ones greater potency. For orientation: MIC90 means the lowest concentration that inhibits either 90% of growth or 90% of the strains tested, depending on the study. A low value points to higher susceptibility. Broadly, the MIC is the least concentration at which growth counts as inhibited.

SMILES strings stand for the structures. In brackets after ≈: the same amount, converted by molar mass.

Experiment [1] can be described thus: Inhibition of His tagged Escherichia coli ATCC 25922 DNA gyrase A expressed in Escherichia coli BL21 (DE3) pLysS cells assessed as reduction in enzyme-mediated supercoiling of relaxed plasmid DNA pNO1 after 30 mins in presence of biotinylated TFO1 by fluorescence assay.
The test system of experiment [2] is Acinetobacter baumannii. Put plainly: Antibacterial activity against carbapenem resistant Acinetobacter baumannii by broth microdilution method. Type of experiment: functional. The conditions noted are these: Acinetobacter baumannii. The method in brief:
(§1)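 MICs were determined by CLSI broth methods, except that organisms were grown in brain–heart–infusion medium. The panel comprised wild-type and resistant E. coli and A. baumannii strains, including 12 strains whose details are given by reference.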
(In general: Broth dilution looks for growth in wells or tubes with falling amounts of substance.)

The nature of experiment [3]: Inhibition of Escherichia coli DNA topoisomerase 4 assessed as reduction in decatenation activity using kinetoplast concatenated DNA as substrate after 30 mins by picogreen dye based fluorescence assay.
Experiment [4] deals with Escherichia coli. As to the kind of experiment: Antibacterial activity against quinolone resistant Escherichia coli by broth microdilution method. Type of experiment: functional. The conditions noted are these: Escherichia coli. Put shortly:
as §1

Experiment [5] relates to Escherichia coli. Put plainly: Antibacterial activity against beta-lactam resistant Escherichia coli by broth microdilution method. It counts as functional. The conditions noted are these: Escherichia coli. The method in brief:
as §1

In experiment [6] the test system is Acinetobacter baumannii. As to the kind of experiment: Antibacterial activity against multidrug resistant Acinetobacter baumannii by broth microdilution method. Type of experiment: functional. The conditions noted are these: Acinetobacter baumannii. The method in brief: as §1
In experiment [7] the test system is Acinetobacter baumannii. Put plainly: Antibacterial activity against wild type Acinetobacter baumannii by broth microdilution method. Type of experiment: functional. Put shortly:
as §1

For experiment [8], the system named is Escherichia coli. As to the kind of experiment: Antibacterial activity against fluoroquinolone resistant Escherichia coli SKM18 by CLSI M100-S17 protocol based method. It counts as functional.
For experiment [9], the system named is Escherichia coli. As to the kind of experiment: Antibacterial activity against wild type Escherichia coli by broth microdilution method. It counts as functional. Put shortly: as §1
The test system of experiment [10] is Acinetobacter baumannii. Put plainly: Antibacterial activity against wild type Acinetobacter baumannii ATCC BAA-747 by CLSI M100-S17 protocol based method. Type of experiment: functional.
Experiment [11] relates to Escherichia coli. As to the kind of experiment: Antibacterial activity against aminoglycoside resistant Escherichia coli by broth microdilution method. Type of experiment: functional. The conditions noted are these: Escherichia coli. The method in brief:
as §1

The test system of experiment [12] is Acinetobacter baumannii. Put plainly: Antibacterial activity against beta-lactam resistant Acinetobacter baumannii by broth microdilution method. Type of experiment: functional. The conditions noted are these: Acinetobacter baumannii. Put shortly: as §1
The subject of experiment [13] is Acinetobacter baumannii. Put plainly: Antibacterial activity against fluoroquinolone resistant Acinetobacter baumannii isolate MMX2240 by CLSI M100-S17 protocol based method. It counts as functional.
Experiment [14] deals with Acinetobacter baumannii. Put plainly: Antibacterial activity against quinolone resistant Acinetobacter baumannii by broth microdilution method. The following applies: Acinetobacter baumannii. It counts as functional. Put shortly:
as §1

For experiment [15], the system named is Acinetobacter baumannii. As to the kind of experiment: Antibacterial activity against aminoglycoside resistant Acinetobacter baumannii by broth microdilution method. It counts as functional. The following applies: Acinetobacter baumannii. The method in brief:
as §1

For experiment [16], the system named is Klebsiella pneumoniae. As to the kind of experiment: Antibacterial activity against wild type Klebsiella pneumoniae ATCC 35657 by CLSI M100-S17 protocol based method. Type of experiment: functional.
Experiment [17] has as its system Escherichia coli. Put plainly: Antibacterial activity against quinolone resistance Escherichia coli isolate ELZ4251 harboring gyrA/parC mutant by CLSI M100-S17 protocol based method. It counts as functional.
Experiment [18] deals with Escherichia coli. As to the kind of experiment: Antibacterial activity against wild type Escherichia coli ATCC 25922 by CLSI M100-S17 protocol based method. Type of experiment: functional.
Experiment [19] deals with Escherichia coli. Put plainly: Antibacterial activity against wild type Escherichia coli ATCC 25922 in presence of HSA by CLSI M100-S17 protocol based method. It counts as functional.
Experiment [20] concerns Escherichia coli. Put plainly: Antibacterial activity against multidrug resistant Escherichia coli by broth microdilution method. It counts as functional. The following applies: Escherichia coli. The method in brief:
as §1

In experiment [21] the test system is Escherichia coli. Put plainly: Selectivity ratio of MIC for wild type Escherichia coli ATCC 25922 in presence of HSA to MIC for wild type Escherichia coli ATCC 25922. Type of experiment: functional.

Consider `CCNCc1cc2cc(-c3[nH]c(=O)c(C(=O)O)c(O)c3CC)ccc2n1C`, for which the IC50 in experiment [1] was 0.3 µM; in experiment [3], 3.3 µM. Moreover, the MIC50 in [2] worked out at 2 µg/mL (≈ 5.41 µM); in experiment [4], 1 µg/mL (≈ 2.71 µM); in [5], 1 µg/mL (≈ 2.71 µM); in [6], 2 µg/mL (≈ 5.41 µM); in [7], 2 µg/mL (≈ 5.41 µM); in experiment [9], 1 µg/mL (≈ 2.71 µM). The MIC50 in experiment [11] amounted to 1 µg/mL (≈ 2.71 µM); in experiment [12], 2 µg/mL (≈ 5.41 µM); in experiment [14], 2 µg/mL (≈ 5.41 µM); in experiment [15] it was 2 µg/mL (≈ 5.41 µM); in experiment [20], 1 µg/mL (≈ 2.71 µM). Moreover, the MIC90 in [2] was found to be 16 µg/mL (≈ 43.3 µM); in experiment [4] it was 4 µg/mL (≈ 10.8 µM); in experiment [5] it was 4 µg/mL (≈ 10.8 µM); in [6] it was 16 µg/mL (≈ 43.3 µM); in experiment [7], 16 µg/mL (≈ 43.3 µM); in [9] it was 4 µg/mL (≈ 10.8 µM). For the same compound, the MIC90 in [11] stood at 4 µg/mL (≈ 10.8 µM); in experiment [12] it was 16 µg/mL (≈ 43.3 µM); in [14] it was 16 µg/mL (≈ 43.3 µM); in experiment [15] it was 16 µg/mL (≈ 43.3 µM); in experiment [20], 4 µg/mL (≈ 10.8 µM). For the same compound, the MIC is 0.5 to 32 µg/mL (≈ 1.35 to 86.6 µM) in [2] (read-out: MIC); 0.25 to 4 µg/mL (≈ 0.677 to 10.8 µM) in [4] (read-out: MIC); 0.25 to 4 µg/mL (≈ 0.677 to 10.8 µM) in [5] (read-out: MIC); 0.5 to 32 µg/mL (≈ 1.35 to 86.6 µM) in experiment [6] (read-out: MIC); 1.6 µg/mL (≈ 4.33 µM) in [8]; 0.78 µg/mL (≈ 2.11 µM) in [10]. Moreover, the MIC was 0.25 to 4 µg/mL (≈ 0.677 to 10.8 µM) in experiment [11] (read-out: MIC); 0.5 to 32 µg/mL (≈ 1.35 to 86.6 µM) in experiment [12] (read-out: MIC); 6.3 µg/mL (≈ 17.1 µM) in experiment [13]; 0.5 to 32 µg/mL (≈ 1.35 to 86.6 µM) in [14] (read-out: MIC); 0.5 to 32 µg/mL (≈ 1.35 to 86.6 µM) in experiment [15] (read-out: MIC); 0.39 µg/mL (≈ 1.06 µM) in experiment [16]. Besides, the MIC was 3.1 µg/mL (≈ 8.39 µM) in experiment [17], 0.39 µg/mL (≈ 1.06 µM) in [18], 1.6 µg/mL in [19] and 0.25 to 4 µg/mL (≈ 0.677 to 10.8 µM) in [20] (read-out: MIC).
With `CCNCc1cc2c3c(ccc2n1C)-c1[nH]c(=O)c(C(=O)O)c(O)c1CCC3`, the IC50 in experiment [3] worked out at 19 µM. Further, the MIC in [8] was 6.3 µg/mL (≈ 16.5 µM); in [18], 12.5 µg/mL (≈ 32.8 µM).
As to `CCc1c(-c2ccc3c(ccn3C)c2)[nH]c(=O)c(C(=O)O)c1O`, the Ratio in [21] is on record as >40. Moreover, the minimum inhibitory concentration (MIC) in experiment [8] was 3.1 µg/mL (≈ 9.93 µM); in experiment [10], 0.78 µg/mL (≈ 2.5 µM); in experiment [13], 0.78 µg/mL (≈ 2.5 µM); in experiment [16], 3.1 µg/mL (≈ 9.93 µM); in [17] it was 6.3 µg/mL (≈ 20.2 µM); in [18] it was 0.78 µg/mL (≈ 2.5 µM). For the same compound, in experiment [19], the MIC was > 62.5 µg/mL.
On to `CNCc1cc2cc3c(cc2n1C)CCCc1c-3[nH]c(=O)c(C(=O)O)c1O`, for which the IC50 in experiment [1] was 0.1 µM; in experiment [3], 3.7 µM. The Ratio in experiment [21] was 4 - 16. Also, the MIC was found to be 0.39 µg/mL (≈ 1.06 µM) in [8]; 1.6 µg/mL (≈ 4.35 µM) in experiment [10]; 1.6 µg/mL (≈ 4.35 µM) in [13]; 0.39 µg/mL (≈ 1.06 µM) in experiment [16]; 0.8 µg/mL (≈ 2.18 µM) in [17]; 0.39 µg/mL (≈ 1.06 µM) in experiment [18]. Moreover, the MIC in [19] amounted to 3.1 µg/mL.
Turning to `CCc1c(-c2ccc3c(c2)cc(C)n3C)[nH]c(=O)c(C(=O)O)c1O`, the Ratio in [21] is >40. For the same compound, the MIC in [8] was > 62.5 µg/mL; in experiment [17], 62.5 µg/mL (≈ 192 µM); in [18] it was 1.6 µg/mL (≈ 4.9 µM); in experiment [19], > 62.5 µg/mL.
For `CCNCc1cc2cc3c(cc2n1C)Cc1c-3[nH]c(=O)c(C(=O)O)c1O`, the concentration for half-maximal inhibition (IC50) in experiment [1] and in experiment [3] was > 11.1 µM each time. Also, the MIC in experiment [8] and in [18] was > 62.5 µg/mL throughout.
On to `CCNCc1cc2cc3c(cc2n1C)SCCc1c-3[nH]c(=O)c(C(=O)O)c1O`, for which, in experiment [21], the Ratio is 8 - 16. Besides, the MIC in experiment [8] is 0.5 µg/mL (≈ 1.25 µM); in experiment [10] it was 3.9 µg/mL (≈ 9.76 µM); in experiment [13] it was 3.9 µg/mL (≈ 9.76 µM); in experiment [16] it was 1 µg/mL (≈ 2.5 µM); in experiment [17], 1.6 µg/mL (≈ 4.01 µM); in [18], 1 µg/mL (≈ 2.5 µM). In addition, the MIC in experiment [19] turned out to be 15.6 µg/mL.
